HKDC1 inhibitor: blocks human hexokinase HKDC1 activity. Q2TB90. AID 493160. recombinant HKDC1, G6PDH/diaphorase resazurin coupled fluorescence. 340,000 compounds, 0.16% hits. inhibition, % at 20 µM;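 active = inhibition above about 35% when tested at 20 µM, limit read from the data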;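 note: plate controls were DMSO wells with enzyme for no effect and DMSO wells lacking enzyme for full effect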
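Test system: HK5 enzyme. Quantity: 5 µg/mL HK5 final. Reagent: glucose and ATP substrates. Schedule: 90 min reaction incubation at room temperature, dark. Technique: resazurin-to-resorufin fluorescence via G6PDH and diaphorase coupling, 525/613 nm. Control set: DMSO wells with and without enzyme mix.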
LANA-H2A inh: blocks KSHV LANA binding to histone H2A/H2B. Q9QR71. cell-free LANA-H2A/H2B peptide, fluorescence polarization. inhibition, % (no concentration beside the values). 320,000 compounds, 0.6% hits. AID 2629; in the data active = inhibition mostly above about 10%, no sharp cut-off; inactive = mostly below about 6.7%
HDAC3 inh: blocks human histone deacetylase 3; O15379; recombinant HDAC3, fluorogenic peptide/trypsin coupled, fluorescence; inhibition, % at 8.3 µM; 320,000 compounds, 0.15% hits; AID 2718; in the data active = inhibition above about 26%, passing the limit was not always enough; inconclusive = no clear call, values can overlap the other calls
ATG4B inhibitor: ATG4B (human) cysteine protease inhibition; Q9Y4P1; AID 504462; inhibition, % at 8.33 µM; ATG4B cleavage of LC3-PLA2, NBD-HPC fluorescence, 1 h; 340,000 compounds, 0.51% hits; in the data active = inhibition above about 40%
A1 inh: inhibitors of the anti-apoptotic protein A1, read as caspase activation. MEF A1-2A-BIM cells, Caspase-Glo 3/7 luminescence, 3 h; percent of clofoctol response, vehicle zero. caspase activation, % (test concentration not listed). 330,000 compounds, 0.066% hits;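 active = over half of replicate activation scores above 10%, or exactly half above 10 with the replicate mean above 10; inconclusive = replicate mean below 10 yet half the replicates above 10; inactive = over half of replicates below 10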
AI-2 QS modul: modulators of Vibrio harveyi AI-2 quorum sensing system; Vibrio harveyi JMH597 AI-2 luminescence/OD600 ratio, 9 h; stronger effect = lower value; strain lacks LuxN and CqsS sensors; 0 = neutral-control median; activity change, % at 7.5 µM; 300,000 compounds, 0.4% hits; AID 2094; in the data active = activity change below about -75%, passing the limit was not always enough; inconclusive = no clear call, values can overlap the other calls;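 note: luminescence divided by OD600 gain over 9 h not by final OD600 alone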
ATG4B conf: ATG4B (human) inhibition, single-dose confirmed. shares compounds with ATG4B inhibitor. ATG4B protease fluorescent substrate cleavage assay. inhibition, % at 8.33 µM. 320 compounds, 92% hits. AID 504757; in the data active = inhibition above about 39%
PLA2 counter: inhibits human PLA2, flagging false ATG4B inhibitors; 1,600 compounds, 66% hits; inhibition, % at 8.33 µM; shares compounds with ATG4B inhibitor; purified PLA2, NBD-C6-HPC fluorescence, 45 min; AID 588402; in the data active = inhibition above about 50%
Target sequence (P04054 whole entry, looked up): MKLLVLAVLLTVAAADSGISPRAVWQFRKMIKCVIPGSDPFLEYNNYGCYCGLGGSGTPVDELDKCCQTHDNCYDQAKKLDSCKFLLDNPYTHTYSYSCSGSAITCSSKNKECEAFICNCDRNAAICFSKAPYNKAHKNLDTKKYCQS
Active calls of the source: *; ? = inconclusive; . = no result given. Hits are enriched below; roughly 1.8% of the tested compounds scored in any of these assays.

SMILES | HKDC1 inhibitor | LANA-H2A inh | HDAC3 inh | ATG4B inhibitor | A1 inh | AI-2 QS modul | PLA2 counter | others
Cc1cccc(NC(=O)COC(=O)c2ccccc2SCC(=O)N2CCCC2)c1 | 3 | 3 | -8 | -11 | 0 | 22 | .
O=C(CC1C(=O)NC2CCCCC2N1C(=O)c1ccc(F)cc1)Nc1ccccc1 (stereo not given) | 7 | -1 | -4 | 2 | 0 | 28 | .
COc1ccc(NC(=O)c2cc(S(=O)(=O)N3CCOCC3)ccc2C)cc1S(=O)(=O)N1CCCCC1 | 1 | . | . | -2 | . | . | .
CCN(C(=O)COC(=O)c1cnc(C)cn1)c1c(N)n(Cc2ccccc2)c(=O)[nH]c1=O | -7 | -54 | -1 | 0 | 0 | . | .
O=C(CCl)N(c1ccccc1)c1ccccc1 | 6 | . | . | -4 | . | 8 | .
CCc1ccc2oc(-c3ccc(OC)cc3)cc(=Nc3cccc(C(=O)O)c3)c2c1 | 0 | 4 | -50 | 81* | -6 | 41 | 80*
Cc1ccc(-c2nc(-c3cccnc3)sc2CC(=O)Nc2ccc3nc(C)sc3c2)cc1 | -1 | -2 | 1 | 45* | 0 | 13 | 12
O=C(CCl)NN1C(=O)NC2(CCCCC2)C1=O | -9 | -1 | -7 | -3 | 0 | 0 | .
CCN(CC(=O)Nc1ccc(NC(C)=O)cc1)C(=O)c1c(C)nn(Cc2ccc(C)cc2)c1Cl | -5 | . | . | 9 | . | . | .
Cc1ccc(N2C(=O)CN(Cc3cccs3)C2=S)cc1C | -11 | 0 | -3 | 58* | 1 | 1 | 78*
CCc1ccc2oc(-c3ccc(OC)cc3)cc(=Nc3c(C)n(C)n(-c4ccccc4)c3=O)c2c1 | 14 | -5 | -12 | 11 | -8 | 6 | .
O=C(O)c1ccc(N=Nc2c(O)[nH]c3ccc(Br)cc23)cc1 | 7 | 4 | 4 | -5 | -4 | 5 | .
Cc1ccc(C(=O)c2cnc3ccccc3c2-c2ccccc2)cc1 | 2 | 2 | 8 | 69* | 0 | 29 | 82*
C=CCc1ccccc1Oc1cc(OC)nc(N)n1 | 3 | . | . | -8 | . | . | .
C=C(CN(C)C)C(=O)c1cc(OC)c(OC)cc1OC | 1 | . | . | 3 | . | . | .
Cc1nn(Cc2c(F)c(F)c(F)c(F)c2F)c(C)c1NC(=O)c1ccc(COc2ccc(Cl)cc2Cl)o1 | 3 | 0 | 5 | 88* | 0 | 18 | 85*
Cc1ccc(S(=O)(=O)C2(C(=O)NC3CCCCC3)CC2)cc1 | -5 | -1 | -2 | 4 | 0 | 4 | .
COc1ccc(C(=O)c2cnc3ccccc3c2-c2ccccc2)cc1 | 4 | -4 | 5 | 72* | 2 | 15 | 83*
CCOC(=O)c1c(CN2CCN(c3ccccc3)CC2)oc2cc(Br)c(O)cc12 | 0 | 1 | 20 | 0 | 0 | 15 | .
NC(=O)c1ccc(Oc2ccc3c(c2)CCC3)c([N+](=O)[O-])c1 | 3 | 6 | 2 | 80* | 0 | 64 | 85*
CC1CCCC(NC(=O)CSc2nncs2)C1C (stereo not given) | -2 | 1 | 1 | -3 | 0 | . | .
O=C(O)c1cc(NN=C2c3ccccc3-c3ccccc32)ccc1Cl | 7 | 0 | 4 | 45* | 0 | 26 | 39 | ATG4B conf=62*
Cc1ccc(-n2cccc2/C=C2\C(=N)N3N=C(c4ccco4)SC3=NC2=O)cc1 | 14 | -1 | 7 | 78* | 1 | 46 | 62*
O=C1c2cccc(Cl)c2C(=O)c2c1cccc2N1CCCC1 | 12 | 8 | 4 | 48* | 0 | 6 | 63*

From PubChem BioAssay
